From ChEMBL document CHEMBL3352771, “3-Cyano-3-aza-β-amino Acid Derivatives as Inhibitors of Human Cysteine Cathepsins” (ACS Med Chem Lett, 2014)

Experiments:
Cathepsin B = Cathepsin B (Homo sapiens, UniProt P07858); test: Inhibition of human cathepsin B using Z-Arg-Arg-pNA chromogenic substrate fluorogenic substrate incubated for 30 mins
Summary of the method: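 Chromogenic readout with Z-Arg-Arg-pNA at 500 μM final (0.45 × Km), followed over 30 min. Duplicate runs at five inhibitor concentrations. IC50 obtained by nonlinear regression of steady-state rates, v_s = v0/(1+[I]/IC50). Ki derived as IC50/(1+[S]/Km).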

Cathepsin S [1] = target: T1, Cathepsin S (Homo sapiens, UniProt P25774); test: Inhibition of human cathepsin S assessed as second order rate constant using Z-Phe-Arg-AMC fluorogenic substrate incubated for 60 mins
Target sequence in this assay (P25774 115-331 limits assumed): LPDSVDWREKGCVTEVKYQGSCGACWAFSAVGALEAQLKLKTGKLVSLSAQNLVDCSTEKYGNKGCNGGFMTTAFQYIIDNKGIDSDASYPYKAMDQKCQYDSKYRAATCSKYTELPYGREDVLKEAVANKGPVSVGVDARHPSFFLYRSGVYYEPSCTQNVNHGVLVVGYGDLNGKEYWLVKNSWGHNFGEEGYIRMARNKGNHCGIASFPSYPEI

Procathepsin L = Procathepsin L (Homo sapiens, UniProt P07711); test: Inhibition of human cathepsin L using Z-Phe-Arg-pNA chromogenic substrate fluorogenic substrate incubated for 30 mins
Summary of the method: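 Duplicate measurements at five inhibitor concentrations. IC50 from nonlinear regression of steady-state rates, v_s = v0/(1+[I]/IC50). Ki obtained as IC50/(1+[S]/Km).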

Cathepsin S [2] = target: T1, Cathepsin S; test: Inhibition of human cathepsin S using Z-Phe-Arg-AMC fluorogenic substrate fluorogenic substrate incubated for 60 mins
Summary of the method: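 Z-Phe-Arg-AMC substrate at 40 μM final (0.74 × Km), monitored over 60 min. Duplicate runs at five inhibitor concentrations. Steady-state rates fitted by nonlinear regression, v_s = v0/(1+[I]/IC50). Ki converted using IC50/(1+[S]/Km).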
Target sequence in this assay (P25774 whole entry): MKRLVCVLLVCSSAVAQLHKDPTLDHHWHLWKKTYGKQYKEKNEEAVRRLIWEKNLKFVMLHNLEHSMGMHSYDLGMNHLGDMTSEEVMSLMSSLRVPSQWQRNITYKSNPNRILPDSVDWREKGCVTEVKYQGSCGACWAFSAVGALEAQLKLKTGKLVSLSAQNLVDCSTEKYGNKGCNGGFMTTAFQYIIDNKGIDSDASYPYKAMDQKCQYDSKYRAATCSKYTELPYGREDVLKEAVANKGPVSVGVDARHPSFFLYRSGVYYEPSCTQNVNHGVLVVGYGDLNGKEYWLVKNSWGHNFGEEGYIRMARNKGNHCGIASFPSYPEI

[3] = target: Cathepsin K (Homo sapiens) (UniProt P43235); test: Inhibition of human cathepsin K assessed as second order rate constant using Z-Leu-Arg-AMC fluorogenic substrate incubated for 60 mins
Cathepsin S [4] = target: T1, Cathepsin S; test: Inhibition of human cathepsin S assessed half life for enzyme-inhibitor complex using Z-Phe-Arg-AMC fluorogenic substrate fluorogenic substrate incubated for 60 mins
Summary of the method: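 Complex half-lives calculated from koff values for cathepsin K and cathepsin S. Progress curves used fluorescence emission at 440 nm with excitation at 360 nm. First-order rate constants kobs plotted against inhibitor concentration.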
Target sequence in this assay (P25774 115-331 limits assumed): as the sequence (P25774 115-331 limits assumed) above

Sequence of Cathepsin K (Homo sapiens) (P43235 whole entry, looked up): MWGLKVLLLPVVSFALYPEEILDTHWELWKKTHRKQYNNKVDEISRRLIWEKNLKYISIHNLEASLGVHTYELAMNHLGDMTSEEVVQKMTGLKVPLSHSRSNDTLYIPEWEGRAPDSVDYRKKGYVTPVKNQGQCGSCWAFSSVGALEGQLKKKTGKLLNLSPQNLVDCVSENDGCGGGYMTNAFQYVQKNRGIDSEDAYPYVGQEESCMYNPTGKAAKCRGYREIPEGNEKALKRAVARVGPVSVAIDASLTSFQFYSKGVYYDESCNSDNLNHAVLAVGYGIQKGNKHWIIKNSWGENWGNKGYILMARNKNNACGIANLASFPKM
Sequence of Procathepsin L (P07711 whole entry): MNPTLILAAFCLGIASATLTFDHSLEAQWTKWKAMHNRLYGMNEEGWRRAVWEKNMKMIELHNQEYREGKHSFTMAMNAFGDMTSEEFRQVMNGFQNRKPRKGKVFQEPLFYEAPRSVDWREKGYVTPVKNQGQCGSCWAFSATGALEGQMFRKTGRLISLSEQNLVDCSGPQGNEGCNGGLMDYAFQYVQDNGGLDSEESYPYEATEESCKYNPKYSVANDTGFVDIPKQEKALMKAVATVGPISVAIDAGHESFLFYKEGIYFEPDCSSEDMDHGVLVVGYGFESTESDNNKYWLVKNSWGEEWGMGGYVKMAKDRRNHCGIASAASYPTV

| Ki (Cathepsin B) [µM] | K (Cathepsin S [1]) [×10³ /M/s] | Ki (Procathepsin L) [µM] | Ki (Cathepsin S [2]) [µM] | K [3] [×10³ /M/s] | T1/2 (Cathepsin S [4]) [min] | Structure (SMILES) |
| --- | --- | --- | --- | --- | --- | --- |
| 0.000406 | 2580 | 0.185 | 0.00013 | 52900 | – | CC(C)(C)OC(=O)NN(C#N)CC(=O)N(Cc1ccccc1)Cc1ccccc1 |
| 0.00356 | 757 | 0.573 | 0.000777 | 19000 | 10 | CC(C)(C)OC(=O)NN(C#N)CC(=O)N1CCOCC1 |
| 0.000459 | 1590 | 0.228 | 0.000176 | 28900 | – | CN(Cc1ccccc1)C(=O)CN(C#N)NC(=O)OC(C)(C)C |
| 3.8 | – | 3.26 | 30.1 | – | – | CCCN1CCN(c2ccc(C(=O)NC3(C(=O)NCC#N)CCCCC3)cc2)CC1 [BALICATIB] |
| 0.194 | 0.461 | 1.69 | 0.793 | 4.05 | – | CN(C(=O)OC(C)(C)C)N(C#N)CC(=O)N1CCOCC1 |
